Screening results: PubChem BioAssay, The Scripps Research Institute Molecular Screening Center
CHRM4 antagonist: CHRM4 antagonism in calcium assay; P08173; CHO-hM4 cells, ACh EC80, Fluo-8 calcium fluorescence; inhibition, % at 3 µM; actives 0.73% (n = 360,000);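 active = inhibition above its plate's cutoff, the mean inhibition of sample wells plus 3 SD, cut at about 27% in these data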
Target sequence (P08173 whole entry, looked up): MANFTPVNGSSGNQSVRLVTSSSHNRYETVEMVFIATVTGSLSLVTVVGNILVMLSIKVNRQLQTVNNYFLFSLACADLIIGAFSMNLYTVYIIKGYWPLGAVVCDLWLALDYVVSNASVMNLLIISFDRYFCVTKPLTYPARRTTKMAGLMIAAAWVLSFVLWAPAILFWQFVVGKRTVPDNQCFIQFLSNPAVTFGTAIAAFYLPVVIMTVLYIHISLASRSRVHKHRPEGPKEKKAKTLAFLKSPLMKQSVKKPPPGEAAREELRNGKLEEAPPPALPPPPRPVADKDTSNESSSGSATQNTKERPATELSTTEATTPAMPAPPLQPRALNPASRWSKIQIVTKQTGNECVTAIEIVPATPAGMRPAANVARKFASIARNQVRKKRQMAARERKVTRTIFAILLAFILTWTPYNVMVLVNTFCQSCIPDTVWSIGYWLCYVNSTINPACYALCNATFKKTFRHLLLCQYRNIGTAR
M4 PAM: CHRM4 positive allosteric modulation; P08173; CHO-K1 hM4/Gqi5, Fluo-8 calcium fluorescence, ACh EC20; 0% = ACh EC20, 100% = maximal ACh; activation, % at 3 µM; actives 0.4% (n = 360,000); AID 624126;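 active = activation above its plate's cutoff, the mean activation of sample wells plus 3 SD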
M5 antag: antagonists of human muscarinic M5 receptor (CHRM5). inhibition, % at 3 µM. CHO-hM5 cells, Fluo-8 calcium fluorescence, ACh EC80. actives 0.59% (n = 360,000);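 active = inhibition above a per-plate cutoff, the mean of that plate's test compounds plus 3 SD, cut at about 27% in these data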
CHRM4 agonist: CHRM4 agonism in calcium assay | activation, % at 3 µM | AID 624127 | P08173 | actives 0.14% (n = 360,000) | CHO-K1 hM4/Gqi5, Fluo-8 calcium fluorescence; vehicle 0%, full acetylcholine response 100%;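 active = activation above the run mean over all test wells plus 3 SD, cut at about 32% in these data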;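 note: peak over basal fluorescence ratio per well then scaled between controls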
M5 PAM: CHRM5 positive allosteric modulation; CHO-K1 hM5, Fluo-8 calcium, ACh EC20 PAM; 0% = ACh EC20, 100% = ACh EC100; actives 0.3% (n = 360,000); AID 624038; activation, % at 3 µM;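 active = activation above the run cutoff, the mean activation of all test compounds plus 3 SD, cut at about 18% in these data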
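Assay system: CHO-K1 hM5 cells. Also added: acetylcholine at EC20 concentration, added after compound. Dosing: 3 µM, single dose. Times: compound preincubation 140 s before EC20 acetylcholine addition. Signal: Fluo-8 calcium fluorescence. Measure: % activation relative to EC20 and EC100 ACh responses. Repeats: singlicate, one well per test compound.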
CHRM5 agonist: CHRM5 agonism in calcium assay | P08912 | CHO-K1 hM5 cells, Fluo-8 calcium fluorescence; 0% DMSO wells, 100% maximal acetylcholine response | activation, % at 3 µM | actives 0.19% (n = 360,000) | AID 624037;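 active = activation above the run's mean over test compounds plus 3 SD, cut at about 23% in these data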;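 note: signal is peak over basal fluorescence ratio across the kinetic read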
Of the large screens only hits and unclear results are named; the others gave an inactive call. This is a sample that favours compounds with a hit; in the whole collection about 1.8% have one here.

O=C1C=CC(=O)N1c1ccccc1N1C(=O)C=CC1=O	none
COc1ccccc1N1CCN(C(=O)c2oc3c(c2C)C(=O)CC(C)(C)C3)CC1	M5 antag 29
CN(C(=O)CN1C(=O)S/C(=C\c2ccc(Cl)cc2)C1=O)C1CCS(=O)(=O)C1 (stereo not given)	M4 PAM 16.6
CC(C)NC(=O)NC(=O)COC(=O)C1CCCN1C(=O)c1cccs1 (stereo not given)	none
CCn1c(SCC(=O)NC2CCCC2)nnc1C(C)C	none
COc1ccc(OC)c(NC(=O)NNC(=O)COc2ccc(-c3ccccc3)cc2)c1	none
COc1ccc(CN2CCCC(C(=O)c3ccc4c(c3)OCO4)C2)c(F)c1 (stereo not given)	CHRM4 antagonist 61
CC1(C)CC(=O)C(C(=O)/C=C/c2ccco2)C(=O)C1	none
S=C1N(c2ccccc2)C(c2ccc(Cl)cc2)N2CCCN12 (stereo not given)	CHRM4 antagonist 42.0
CC[C@H](C)[C@H]1CNC(=S)N1CC1CCN(CC2CCC(C)CC2)CC1 (stereo not given in full)	none
CC(C)CC(NC(=O)c1ccccc1NC(=O)c1ccccc1)C(=O)O (stereo not given)	none
S=C(NCc1ccccn1)NN=Cc1ccccn1	none
Nc1nc2ccccc2n1S(=O)(=O)c1ccc([N+](=O)[O-])cc1	none
CCOC(=O)C1(CCOc2ccccc2)CCN(Cc2ccc(O)cc2)CC1	M5 antag 28
COC(=O)c1ccc(NC(=O)CNC(=O)c2sc3ccccc3c2Cl)cc1	M4 PAM 22
CCOc1ccc(C(=O)NCCCn2ccnc2)cc1	M5 PAM 18
COc1cccc(OC)c1OCCCCCCN1CCN(C)CC1	none
CCN(CC)CCCOC(=O)C1(c2ccccc2)CCCC1	CHRM4 antagonist 96, M5 antag 99
COc1ccc(C(=O)N[C@H](C(=O)Nc2cccc(S(=O)(=O)N3CCOCC3)c2)C(C)C)cc1	none
CCOC(=O)c1ccc(S(=O)(=O)Nc2cc(S(=O)(=O)Nc3ccc(OC)cc3)ccc2O)cc1	M5 PAM 18
O=C(c1ccco1)N1CCN(Cc2csc(-c3ccccc3Cl)n2)CC1	none
CCCc1cc(=O)oc2cc(OCc3cc(OC)c(OC)c(OC)c3)c(Cl)cc12	none
CCCCCCCCNc1ncnc2ccccc12	CHRM4 antagonist 27, M5 antag 43
COc1ccc(Cl)cc1-c1nc(SCC(=O)NCC2CCCO2)n[nH]1 (stereo not given)	none
O=C(O)c1ccc(NNC(=S)Nc2cc(C(F)(F)F)ccc2Cl)cc1	none
O=C(O)c1nn(CC(=O)N2CCCCCC2)c(=O)c2ccccc12	none
CN1C(=O)c2ccccc2CC12c1ccccc1C(=O)N2C (stereo not given)	none
O=C(NC(=S)Nc1ccc(F)c([N+](=O)[O-])c1)c1ccccc1F	none
CCCc1cc(=O)n2c([nH]c3ccccc32)c1C#N	CHRM5 agonist 31
CCCCc1cc(=O)oc2cc(OCc3cc(OC)c(OC)c(OC)c3)c(Cl)cc12	M4 PAM 15.5
Cc1ccccc1C[n+]1cccc2ccccc21	none
CCOc1ccccc1NC(=O)C(OC(=O)c1ccc(CC)cc1)c1ccccc1 (stereo not given)	none
COc1cccc(OCC(=O)Nc2ccncc2)c1	none
Nc1nc(=O)c2ccccc2s1	none
CCN(CC)CCn1c2c(c(SCC(=O)Nc3ccc(C(C)C)cc3)nc1=O)CCCC2	none
CCC1=NN2C(=N)/C(=C/c3cc(C)n(Cc4ccccc4)c3C)C(=O)N=C2S1	CHRM4 agonist 53, CHRM5 agonist 24
CN(Cc1ccc(OC(F)F)cc1)C(=O)c1cccc(S(=O)(=O)N2CCN(c3ccccc3)CC2)c1	CHRM4 antagonist 39, M5 antag 29
COc1c(O)cccc1[C@H](O)C1CCN(CCc2ccc(F)cc2)CC1	none
O=C(NC(=S)NN1CCCCC1c1cccnc1)c1ccc(Cl)cc1Cl (stereo not given)	M5 PAM 22
CCN1C(=O)[C@H]2[C@@H](c3ccc(C)cc3)N3C(=O)N(c4ccc(C)cc4)C(=O)[C@@]3(Cc3ccccc3)[C@H]2C1=O	none
N=c1sccn1CC(=O)NCCc1ccc(Cl)cc1Cl	CHRM4 antagonist 35
O=C1CCCC2=C1C(c1cccc(O)c1)C1=C(N2)c2ccccc2C1=O (stereo not given)	M5 PAM 18
Cc1ccc(C(C)C)cc1NC(=O)Nc1ccc([N+](=O)[O-])cc1	M5 antag 28
Cc1ccc(NC(=O)CSc2ncnc3ccccc23)cc1S(=O)(=O)N1CCCCC1	M5 antag 30
CSc1nsc(SC)c1C(=O)Nc1ccc(C(C)(C)C)cc1	none
CCOc1ccc(CCN2C(=S)N([C@@H](Cc3ccc(O)cc3)CN3CCC[C@@H]3CN3C(=S)NC[C@@H]3Cc3ccccc3)C[C@@H]2CC(C)C)cc1	none
CC(C(=O)Nc1cccnc1)c1ccc([N+](=O)[O-])cc1 (stereo not given)	none
COc1ccc(NC(=O)c2cccnc2Nc2ccc(OC)cc2)cc1	CHRM4 antagonist 51.7
C=CCc1c(C)nc(-c2ccccc2)nc1N/N=C(\C)c1ccccc1	CHRM4 antagonist 35
O=C1CC(=C(c2ccccc2)c2ccccc2)C(=O)N1CCCCN1CCN(c2ccccc2)CC1	CHRM4 antagonist 33.6
Cc1ccc(S(=O)(=O)Nc2ccccc2C(=O)Nc2nc(-c3ccc(F)cc3)cs2)cc1	M5 antag 38
CCCCNC(=O)c1nc(C2CCN(S(=O)(=O)c3ccccc3C(F)(F)F)CC2)oc1-c1ccccc1	none
CCCCC(=O)N(C)c1c(CC)nc2c(OCc3cc(Cl)cc(Cl)c3)cccn12	none
O=C(NC(=S)N1CCCC1)c1ccc(Cl)cc1Cl	none
CNc1nc(NCc2ccccc2)c2ccccc2n1	none
O=C(/C=C/c1ccc2c(c1)OCCO2)c1ccccc1	M5 PAM 24
CCn1c(SC(C)C(=O)NCC2CCCO2)nc2ccccc21 (stereo not given)	none
CC1=NOC(=O)/C1=C\c1ccc(-c2cccc(Cl)c2)o1	CHRM4 antagonist 54
COc1ccc(CC(=O)NCC(C)(C)N2CCOCC2)cc1	none
Cc1ccccc1N1CC(=O)N(c2ccccc2C)CC1=O	M4 PAM 19.9
